KCNQ1 inh: human KCNQ1 channel inhibition; P51787; CHO-K1 KCNQ1, FluxOR thallium flux fluorescence; hits give high values; B-score at 10 µM; hit rate 1.3% among 310,000; AID 2642;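 active means compounds whose thallium flux B-score, printed positive for inhibition, exceeds three library SD while starting fluorescence stays within three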;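 further: channel opened by potassium depolarization with thallium stimulus after 20 min compound exposure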
Target sequence (P51787 whole entry, looked up): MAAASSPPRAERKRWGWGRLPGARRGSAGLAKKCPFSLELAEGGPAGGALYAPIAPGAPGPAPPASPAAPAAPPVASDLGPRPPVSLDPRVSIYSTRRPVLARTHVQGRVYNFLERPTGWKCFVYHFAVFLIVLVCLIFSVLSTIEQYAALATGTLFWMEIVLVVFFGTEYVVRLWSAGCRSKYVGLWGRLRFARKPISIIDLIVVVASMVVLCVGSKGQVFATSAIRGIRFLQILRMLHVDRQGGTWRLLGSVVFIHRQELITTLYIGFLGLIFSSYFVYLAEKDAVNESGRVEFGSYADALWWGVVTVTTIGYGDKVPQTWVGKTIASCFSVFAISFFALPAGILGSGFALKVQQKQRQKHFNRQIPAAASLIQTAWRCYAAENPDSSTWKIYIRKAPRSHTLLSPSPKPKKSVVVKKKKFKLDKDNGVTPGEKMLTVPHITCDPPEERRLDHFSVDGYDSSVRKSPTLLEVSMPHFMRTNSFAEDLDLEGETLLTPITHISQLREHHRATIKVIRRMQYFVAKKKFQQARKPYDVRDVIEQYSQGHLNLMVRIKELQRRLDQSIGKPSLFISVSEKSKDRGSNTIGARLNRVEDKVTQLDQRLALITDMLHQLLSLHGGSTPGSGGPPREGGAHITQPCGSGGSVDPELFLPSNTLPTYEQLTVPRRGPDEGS
KCNK9 block: human KCNK9 channel inhibition | HEK293 KCNK9, FluxOR thallium flux fluorescence; hits give low values | Q9NPC2 | hit rate 1.2% among 310,000 | B-score at 10 µM | AID 488922;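 active means ratio B-score over 3 SD below the library mean, with starting fluorescence within 5 SD of its mean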;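 further: negative B-score means less thallium flux so channel inhibition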
Kir21 block: blocks the mouse Kir2.1 inward-rectifier potassium channel; HEK293-Kir2.1, FluxOR thallium flux fluorescence; hits give low values; B-score at 10 µM; hit rate 0.85% among 310,000;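 active means fluorescence ratio B-score at or below minus 3 SD of library scores, with starting-brightness B-score within 2 SD, cut at about -4.2 in these data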;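 further: channel flux triggered by added potassium and thallium sulfate stimulus; B-score of peak minus minimum fluorescence over baseline after thallium stimulus; more negative B-score means stronger Kir2.1 block with less thallium influx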
KCNQ1 act: potentiators or activators of human KCNQ1 potassium channel; P51787; CHO-K1 KCNQ1, thallium flux FluxOR fluorescence; hits give high values; B-score at 10 µM; hit rate 0.35% among 310,000; AID 2648;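 active means fluorescence ratio B-score, a plate-corrected score, at least three library SD, with initial intensity B-score within 5 SD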
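Test system: CHO-K1 cells stably expressing KCNQ1 / Medium: assay buffer / Also added: depolarizing K+/Tl+ stimulus, K2SO4 and Tl2SO4 each 12.5 mM in 5x stock / Incubation: 90 min dye loading and 20 min compound exposure, both at room temperature / Signal: thallium influx via FluxOR fluorescence, kinetic imaging / Evaluation: B score of baseline-normalized fluorescence ratio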
KCNK3 block: human KCNK3 channel inhibition, primary screen; B-score at 10 µM; AID 602410; hit rate 0.84% among 340,000; CHO-KCNK3 thallium flux, FluxOR fluorescence; hits give low values; O14649;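 active means B-score under library mean minus 4 SD, starting fluorescence ratio at most library mean plus 5 SD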;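 further: more negative B-score means stronger inhibition of thallium flux through KCNK3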
hERG rescue: compounds protecting human hERG from proarrhythmic drug block; Q12809; CHO-hERG, FluxOR thallium flux, dofetilide IC70 present; activation (rescue from dofetilide block), less the hit threshold, % at 10 µM; hit rate 0.51% among 310,000;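 active means activation above the mean of controls blocked by dofetilide plus 5 SD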;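 further: thallium influx through hERG after potassium depolarization seen as dye fluorescence rise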
KCNK9 block conf: confirmation of human KCNK9 potassium channel inhibitors; shares compounds with KCNK9 block; inhibition, % at 10 µM; hit rate 43% among 4,900; HEK293 KCNK9 cells, FluxOR thallium flux fluorescence;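 active means thallium signal inhibited by more than 5 SD of the compound-free buffer control wells, on both duplicate plates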;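 further: 0% = assay buffer control wells without compound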
Kir2-1 spec: mouse Kir2.1 off-target activity of KCNK9 modulators; shares compounds with KCNK9 block; Kir2.1 cells, FluxOR thallium flux fluorescence; inhibition, % at 10 µM; hit rate 4% among 4,900;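 active means thallium signal drop more than 5 SD beyond the mean of the no-compound control wells, seen in both duplicate plates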;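 further: signal is fluorescence rise after thallium addition divided by baseline fluorescence; plate controls were assay buffer only for no effect and full block by chlorpromazine control for full effect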
KCNK9 uninduced: second counter-screen for KCNK9 modulators: effect in non-induced cells; AID 492997; inhibition, % at 10 µM; shares compounds with KCNK9 block; non-induced KCNK9-HEK293, FluxOR thallium flux; hit rate 40% among 4,900;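 active means thallium signal drop beyond 5 SD of the untreated control mean, on both duplicate plates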;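 further: plate controls were buffer only IC0 wells for no effect and SID17386958 at its maximal inhibitory level for full effect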
An asterisk follows results filed as active; i = inactive; x = no result shown. A selection: hits, their analogues and other compounds. The true share with any hit is near 3.7%.

SMILES	KCNQ1 inh	KCNK9 block	Kir21 block	KCNQ1 act	KCNK3 block	hERG rescue	KCNK9 block conf	Kir2-1 spec	KCNK9 uninduced
COc1ccc(-n2c(SCCC#N)nnc2-c2cc(Cl)ccc2OC)cc1Cl	i	-11.3*	-0.37	i	i	-16.3	29.0%*	i	41.0%*
CCOc1ccccc1NC(=O)n1ncc2c(C)cccc21	i	-13.3*	-2.16	i	i	-12.0	i	i	39.5%*
Cc1sc2ncnc(N3CCC(C(=O)Nc4nnc(SCc5ccccc5F)s4)CC3)c2c1C	i	i	0.83	i	i	-11.9	x	x	x
COc1ccc(Cc2nc3ccc(C(=O)NCC4COCCO4)cc3o2)cc1OC (stereo not drawn)	i	i	-1.36	i	i	-6.8	x	x	x
O=[N+]([O-])c1ccc(-c2ccc(/C=N/Nc3nc(N4CCCCC4)nc(N4CCCCC4)n3)o2)cc1	i	i	1.11	i	i	-7.3	x	x	x
COc1ccc(C(C(=O)NC2CCCC2)N(Cc2cccnc2)C(=O)c2snc(C(N)=O)c2N)cc1OC (stereo not drawn)	i	i	0.1	i	i	-15.1	x	x	x
Cc1ccc(Cl)cc1Nc1nc(-c2sc(NC(=O)c3ccco3)nc2C)cs1	i	-11.8*	-0.04	i	i	-29.2	34.5%*	i	i
COCCn1c(SCC(=O)N(C)C2CCS(=O)(=O)C2)nc2ccccc2c1=O (stereo not drawn)	i	i	0.53	i	i	-9.3	x	x	x
COc1ccccc1NC(=O)Cc1ccsc1	i	i	1.4	i	i	-5.5	x	x	x
c1ccc(OCCOCCN2CCc3ccccc3C2)cc1	i	i	0.09	i	i	-7.9	x	x	x
CC1CCN(C(=O)COC(=O)c2ccc(F)c(S(=O)(=O)N3CCOCC3)c2)CC1	i	i	-0.59	i	i	-4.6	i	i	i
Cc1c(OCC(=O)C(C)(C)C)ccc2c(-c3ccccc3)cc(=O)oc12	i	i	-1.31	i	i	-3.7	x	x	x
COc1ccc(O)c(C(=O)c2cc(C(=O)NCCc3ccccc3)c(=O)n(CCc3ccccc3)c2)c1	i	i	-0.02	i	i	-5.6	i	i	i
Cc1ccc(S(=O)(=O)N2CCN(C(=O)c3cc(S(=O)(=O)N(C)C)ccc3N3CCCC3)CC2)cc1	i	i	1.48	i	i	-11.5	x	x	x
Cc1cc(C)n(-c2nnc(C)n2/N=C/c2ccccc2F)n1	i	i	-0.62	i	i	-6.0	x	x	x
COc1ccc(C)cc1NC(=O)CN(Cc1nnc(-c2ccc(Cl)cc2)o1)C1CCCC1	i	-12.4*	2.18	i	i	-18.2	36.0%*	i	32.5%*
COc1ccc(CN(C)CC(=O)NCC(=O)Nc2c(C)cccc2C)cc1	x	x	x	x	i	x	x	x	x
COc1cc([C@@H]2c3cc4c(cc3[C@@H](NC3CCN(Cc5ccccc5)CC3)[C@H]3COC(=O)[C@H]23)OCO4)cc(OC)c1O	i	i	0.17	i	x	-8.1	x	x	x
Cc1ccc(O)c(C(=O)c2cc(C(=O)NCCc3ccccc3)c(=O)n(CCc3ccccc3)c2)c1	6*	i	-0.15	i	i	-22.7	i	i	i
CC(C)(C)OC(=O)COc1cc(F)ccc1[N+](=O)[O-]	x	x	x	x	i	x	x	x	x
CC(NC(=O)c1ccccc1NC(=O)CN1CCc2ccccc2C1)c1ccccc1 (stereo not drawn)	i	i	-1.61	i	i	-10.4	x	x	x
O=C(Oc1ccc2ccc(=O)oc2c1)c1ccc([N+](=O)[O-])cc1	i	-15*	-0.62	i	i	-11.2	39.5%*	i	i
O=C(CCCN1C(=O)/C(=C/c2cccc(Br)c2)SC1=S)N1CCOCC1	i	i	0.75	i	i	-7.5	i	i	i
O=C(CN1C(=O)NC2(CCc3ccccc32)C1=O)Nc1ccccc1C(F)(F)F (stereo not drawn)	x	x	x	x	i	x	x	x	x
